Test results reported in ChEMBL document CHEMBL1275311, “Synthesis and vasodilation activity of some novel bis(3-pyridinecarbonitrile) derivatives” (Eur J Med Chem, 2010).

Each compound was assayed on Thoracic aorta (assay: Vasodilatory activity in Wistar rat thoracic aorta assessed as reduction of norepinephrine hydrochloride-induced vasoconstriction).
Type: functional, tissue-based
Procedure, shortened: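 Isolated rat aorta preparation with contractile response recorded. Compounds were dissolved in DMSO, with vehicle-only controls run at the same DMSO concentrations. Relaxation was plotted against compound concentration (mM) to give concentration–response curves, and IC50 was calculated by the best-fit line technique.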
Work on COc1nc(-c2ccccc2)cc(-c2ccccc2OCCOc2ccccc2-c2cc(-c3ccccc3)nc(OC)c2C#N)c1C#N yielded an IC50 of 1050 µM. CCOc1nc(-c2ccccc2)cc(-c2ccccc2OCCOc2ccccc2-c2cc(-c3ccccc3)nc(OCC)c2C#N)c1C#N gave an IC50 of 862 µM. For COc1nc(-c2ccc(Cl)cc2)cc(-c2ccccc2OCCOc2ccccc2-c2cc(-c3ccc(Cl)cc3)nc(OC)c2C#N)c1C#N, the IC50 was 665 µM. CCOc1nc(-c2ccc(Cl)cc2)cc(-c2ccccc2OCCOc2ccccc2-c2cc(-c3ccc(Cl)cc3)nc(OCC)c2C#N)c1C#N showed an IC50 of 622 µM. For COc1nc(-c2ccc(F)cc2)cc(-c2ccccc2OCCOc2ccccc2-c2cc(-c3ccc(F)cc3)nc(OC)c2C#N)c1C#N, the IC50 was 517 µM. For CCOc1nc(-c2ccc(F)cc2)cc(-c2ccccc2OCCOc2ccccc2-c2cc(-c3ccc(F)cc3)nc(OCC)c2C#N)c1C#N, the IC50 was 470 µM. COc1nc(-c2ccc(C)cc2)cc(-c2ccccc2OCCOc2ccccc2-c2cc(-c3ccc(C)cc3)nc(OC)c2C#N)c1C#N was tested, and the IC50 was 795 µM. COc1ccc(-c2cc(-c3ccccc3OCCOc3ccccc3-c3cc(-c4ccc(OC)cc4)nc(OC)c3C#N)c(C#N)c(OC)n2)cc1 was tested, and the IC50 was 890 µM. With CCOc1nc(-c2ccc(OC)cc2)cc(-c2ccccc2OCCOc2ccccc2-c2cc(-c3ccc(OC)cc3)nc(OCC)c2C#N)c1C#N the IC50 was 696 µM. In the case of CCOc1nc(-c2ccc(O)cc2)cc(-c2ccccc2OCCOc2ccccc2-c2cc(-c3ccc(O)cc3)nc(OCC)c2C#N)c1C#N, the IC50 is reported as 970 µM. COc1nc(-c2cccs2)cc(-c2ccccc2OCCOc2ccccc2-c2cc(-c3cccs3)nc(OC)c2C#N)c1C#N showed an IC50 of 1270 µM. Compound CCOc1nc(-c2cccs2)cc(-c2ccccc2OCCOc2ccccc2-c2cc(-c3cccs3)nc(OCC)c2C#N)c1C#N has an IC50 of 865 µM.
